Converted amounts (≈) assume the structure as drawn.
What was measured:
Assay type in all cases: functional
[1] = tested on: Mycobacterium tuberculosis variant bovis BCG; assay: Antimicrobial activity against Mycobacterium bovis BCG ML1029 carrying transposon IS1096::Km inserted at +524bp of bcg2734c gene by microplate Alamar blue assay
Method in brief: (§1)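 Whole-cell M. bovis BCG (Institut Pasteur) MABA; mutants carried IS1096::Km insertions. Growth was in Middlebrook 7H9 with 0.2% glycerol, 0.05% Tween 80 and 10% OADC. Final drug ranges: ampicillin 62.5–2,000 μg/ml, vancomycin 1.25–40 μg/ml, streptomycin 0.25–8 μg/ml, chloramphenicol 4–128 μg/ml, tetracycline 0.5–16 μg/ml. MIC was the lowest concentration cutting viability ≥90%, read by fluorescence (ex 530/em 590 nm, room temperature).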

[2] = tested on: Mycobacterium tuberculosis variant bovis BCG; assay: Antimicrobial activity against Mycobacterium bovis BCG ML1012 carrying transposon IS1096::Km inserted at +1255bp of bcg3960c gene by microplate Alamar blue assay; method in brief: as §1
[3] = tested on: Mycobacterium tuberculosis variant bovis BCG; assay: Antimicrobial activity against Mycobacterium bovis BCG ML1048 carrying transposon IS1096::Km inserted at +519bp of bcg1567c gene by microplate Alamar blue assay; method in brief: as §1
[4] = tested on: Mycobacterium tuberculosis variant bovis BCG; assay: Antimicrobial activity against Mycobacterium bovis BCG ML1058 carrying transposon IS1096::Km inserted at +320bp of lprR gene by microplate Alamar blue assay; method in brief: as §1
[5] = tested on: Mycobacterium tuberculosis variant bovis BCG; assay: Antimicrobial activity against Mycobacterium bovis BCG ML1038 carrying transposon IS1096::Km inserted at +78bp of bcg2735 gene by microplate Alamar blue assay; method in brief: as §1
[6] = tested on: Mycolicibacterium smegmatis; assay: Antimicrobial activity against Mycobacterium smegmatis overexpressing rv0194 gene by microplate Alamar blue assay
Method in brief: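 M. smegmatis SMR5 carried either control plasmid pMS2 or rv0194 expression vector pML655. Cells were grown at 37°C in Middlebrook 7H9 with 0.2% glycerol and 0.05% Tween 80, then tested by microplate Alamar blue assay. MIC was the lowest antibiotic concentration reducing culture viability by ≥90%, read by fluorescence (ex 530/em 590 nm, room temperature).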

[7] = tested on: Mycobacterium tuberculosis variant bovis BCG; assay: Antimicrobial activity against Mycobacterium bovis BCG ML1061 carrying transposon IS1096::Km inserted at +19bp of lppA gene by microplate Alamar blue assay; method in brief: as §1
[8] = tested on: Mycobacterium tuberculosis variant bovis BCG; assay: Antimicrobial activity against Mycobacterium bovis BCG ML1007 carrying transposon IS1096::Km inserted at +988bp of ppe53 gene by microplate Alamar blue assay; method in brief: as §1
[9] = tested on: Mycobacterium tuberculosis variant bovis BCG; assay: Antimicrobial activity against Mycobacterium bovis BCG ML1013 carrying transposon IS1096::Km inserted at +923bp of cpsY gene by microplate Alamar blue assay; method in brief: as §1
[10] = tested on: Mycobacterium tuberculosis variant bovis BCG; assay: Antimicrobial activity against Mycobacterium bovis BCG ML1034 by microplate Alamar blue assay; method in brief: as §1
[11] = tested on: Mycobacterium tuberculosis variant bovis BCG; assay: Antimicrobial activity against Mycobacterium bovis BCG ML1047 carrying transposon IS1096::Km inserted at +544bp of fadD23 gene by microplate Alamar blue assay; method in brief: as §1
[12] = tested on: Mycobacterium tuberculosis variant bovis BCG; assay: Antimicrobial activity against Mycobacterium bovis BCG ML1036 carrying transposon IS1096::Km inserted at +277bp of agpS gene by microplate Alamar blue assay; method in brief: as §1
[13] = tested on: Mycobacterium tuberculosis variant bovis BCG; assay: Antimicrobial activity against Mycobacterium bovis BCG ML1050 carrying transposon IS1096::Km inserted at +41bp of bcg2827 gene by microplate Alamar blue assay; method in brief: as §1
[14] = tested on: Mycobacterium tuberculosis variant bovis BCG; assay: Antimicrobial activity against Mycobacterium bovis BCG ML1052 carrying transposon IS1096::Km inserted at +78bp of bcg2824 gene by microplate Alamar blue assay; method in brief: as §1
[15] = tested on: Mycobacterium tuberculosis variant bovis BCG; assay: Antimicrobial activity against Mycobacterium bovis BCG ML1025 carrying transposon IS1096::Km inserted at +435bp of bcg3145 gene by microplate Alamar blue assay; method in brief: as §1
[16] = tested on: Mycobacterium tuberculosis variant bovis BCG; assay: Antimicrobial activity against Mycobacterium bovis BCG ML1044 carrying transposon IS1096::Km inserted at -178bp of ppe33b gene by microplate Alamar blue assay; method in brief: as §1
[17] = tested on: Mycobacterium tuberculosis variant bovis BCG; assay: Antimicrobial activity against Mycobacterium bovis BCG ML1064 carrying transposon IS1096::Km inserted at +569bp of lppB gene by microplate Alamar blue assay; method in brief: as §1
[18] = tested on: Mycobacterium tuberculosis variant bovis BCG; assay: Antimicrobial activity against Mycobacterium bovis BCG ML1069 carrying transposon IS1096::Km inserted at +205bp of gmhA gene by microplate Alamar blue assay; method in brief: as §1
[19] = tested on: Mycobacterium tuberculosis variant bovis BCG; assay: Antimicrobial activity against Mycobacterium bovis BCG ML1040 carrying transposon IS1096::Km inserted at +1930bp of papA2 gene by microplate Alamar blue assay; method in brief: as §1
[20] = tested on: Mycobacterium tuberculosis variant bovis BCG; assay: Antimicrobial activity against Mycobacterium bovis BCG ML1075 carrying transposon IS1096::Km inserted at +899bp of gca gene by microplate Alamar blue assay; method in brief: as §1
[21] = tested on: Mycobacterium tuberculosis variant bovis BCG; assay: Antimicrobial activity against Mycobacterium bovis BCG ML1065 carrying transposon IS1096::Km inserted at +96bp of bcg0061 gene by microplate Alamar blue assay; method in brief: as §1
[22] = tested on: Mycobacterium tuberculosis variant bovis BCG; assay: Antimicrobial activity against Mycobacterium bovis BCG ML1060 carrying transposon IS1096::Km inserted at -206bp of fadD25/mmpL12 gene by microplate Alamar blue assay; method in brief: as §1
[23] = tested on: Mycobacterium tuberculosis variant bovis BCG; assay: Antimicrobial activity against Mycobacterium bovis BCG ML1034 carrying transposon IS1096::Km inserted at -54bp of bcg0231 gene by microplate Alamar blue assay; method in brief: as §1
[24] = tested on: Mycobacterium tuberculosis variant bovis BCG; assay: Antimicrobial activity against Mycobacterium bovis BCG ML1062 carrying transposon IS1096::Km inserted at -18bp of pks11 gene by microplate Alamar blue assay; method in brief: as §1
[25] = tested on: Mycobacterium tuberculosis variant bovis BCG; assay: Antimicrobial activity against Mycobacterium bovis BCG ML1010 carrying transposon IS1096::Km inserted at +43bp of ppe gene by microplate Alamar blue assay; method in brief: as §1
[26] = tested on: Mycobacterium tuberculosis variant bovis BCG; assay: Antimicrobial activity against Mycobacterium bovis BCG ML1053 carrying transposon IS1096::Km inserted at +271bp of bcg2326c gene by microplate Alamar blue assay; method in brief: as §1
[27] = tested on: Mycolicibacterium smegmatis; assay: Resistance factor, ratio of MIC for Mycobacterium smegmatis overexpressing rv0194 gene to MIC for wild-type Mycobacterium smegmatis SMR5
Method in brief: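 Resistance factor is the MABA MIC for M. smegmatis expressing rv0194 divided by the MIC for wild-type SMR5. MIC was the lowest concentration giving ≥90% viability reduction by fluorescence (ex 530/em 590 nm).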

[28] = tested on: Mycobacterium tuberculosis variant bovis BCG; assay: Antimicrobial activity against Mycobacterium bovis BCG ML1037 carrying transposon IS1096::Km inserted at +1765bp of bcg3693 gene by microplate Alamar blue assay; method in brief: as §1
[29] = tested on: Mycobacterium tuberculosis variant bovis BCG; assay: Antimicrobial activity against Mycobacterium bovis BCG ML1051 carrying transposon IS1096::Km inserted at -420bp of bcg2965 gene by microplate Alamar blue assay; method in brief: as §1
[30] = tested on: Mycobacterium tuberculosis variant bovis BCG; assay: Antimicrobial activity against Mycobacterium bovis BCG ML1041 carrying transposon IS1096::Km inserted at +1707bp of ppe24 gene by microplate Alamar blue assay; method in brief: as §1
[31] = tested on: Mycobacterium tuberculosis variant bovis BCG; assay: Antimicrobial activity against Mycobacterium bovis BCG ML1042 carrying transposon IS1096::Km inserted at -509bp of bcg2123c/pe22 gene by microplate Alamar blue assay; method in brief: as §1
[32] = tested on: Mycobacterium tuberculosis variant bovis BCG; assay: Antimicrobial activity against Mycobacterium bovis BCG ML1006 carrying transposon IS1096::Km inserted at +720bp of bcg3787 gene by microplate Alamar blue assay; method in brief: as §1
[33] = tested on: Mycobacterium tuberculosis variant bovis BCG; assay: Antimicrobial activity against Mycobacterium bovis BCG ML1009 carrying transposon IS1096::Km inserted at +368bp of cyp121 gene by microplate Alamar blue assay; method in brief: as §1
[34] = tested on: Mycobacterium tuberculosis variant bovis BCG; assay: Antimicrobial activity against Mycobacterium bovis BCG ML1046 carrying transposon IS1096::Km inserted at +33bp of bcg2743 gene by microplate Alamar blue assay; method in brief: as §1
[35] = tested on: Mycobacterium tuberculosis variant bovis BCG; assay: Antimicrobial activity against Mycobacterium bovis BCG ML1030 carrying transposon IS1096::Km inserted at +849bp of bcg1988c gene by microplate Alamar blue assay; method in brief: as §1

Work on CC1(C)S[C@@H]2[C@H](NC(=O)[C@H](N)c3ccccc3)C(=O)N2[C@H]1C(=O)O [AMPICILLIN] yielded an MIC [1] of over 2000 mg/L, an MIC [2] of over 2000 mg/L and an MIC [3] of 250 mg/L (≈ 715 µM). The MIC [4] was 2000 mg/L (≈ 5720 µM), the MIC [5] was 2000 mg/L (≈ 5720 µM) and the MIC [6] was 250 mg/L (≈ 715 µM). The MIC [7] was over 2000 mg/L, the MIC [8] was 2000 mg/L (≈ 5720 µM) and the MIC [9] was 2000 mg/L (≈ 5720 µM). It also gave an MIC [10] of 2000 mg/L (≈ 5720 µM), an MIC [11] of 2000 mg/L (≈ 5720 µM) and an MIC [12] of 250 mg/L (≈ 715 µM). The MIC [13] was 2000 mg/L (≈ 5720 µM), the MIC [14] was over 500 mg/L and the MIC [15] was 250 mg/L (≈ 715 µM). For the same compound, the MIC [16] was 250 mg/L (≈ 715 µM), the MIC [17] was 2000 mg/L (≈ 5720 µM) and the MIC [18] was 2000 mg/L (≈ 5720 µM). It also gave an MIC [19] of 2000 mg/L (≈ 5720 µM), an MIC [20] of 2000 mg/L (≈ 5720 µM) and an MIC [21] of over 2000 mg/L. The MIC [22] was 250 mg/L (≈ 715 µM), the MIC [23] was 2000 mg/L (≈ 5720 µM) and the MIC [24] was over 2000 mg/L. For the same compound, the MIC [25] was 500 mg/L (≈ 1430 µM), the MIC [26] was 2000 mg/L (≈ 5720 µM) and the Ratio [27] was 2. For the same compound, the MIC [28] was 250 mg/L (≈ 715 µM), the MIC [29] was over 500 mg/L and the MIC [30] was over 2000 mg/L. For the same compound, the MIC [31] was 500 mg/L (≈ 1430 µM), the MIC [32] was 2000 mg/L (≈ 5720 µM) and the MIC [33] was 2000 mg/L (≈ 5720 µM). It also gave an MIC [34] of 500 mg/L (≈ 1430 µM) and an MIC [35] of 2000 mg/L (≈ 5720 µM).

For O=C(N[C@H](CO)[C@H](O)c1ccc([N+](=O)[O-])cc1)C(Cl)Cl [CHLORAMPHENICOL], the MIC [6] was 32 mg/L (≈ 99 µM), the MIC [10] was 512 mg/L (≈ 1580 µM) and the Ratio [27] was 1.

For CC[C@H]1OC(=O)[C@H](C)[C@@H](O[C@H]2C[C@@](C)(OC)[C@@H](O)[C@H](C)O2)[C@H](C)[C@@H](O[C@@H]2O[C@H](C)C[C@H](N(C)C)[C@H]2O)[C@](C)(O)C[C@@H](C)C(=O)[C@H](C)[C@@H](O)[C@]1(C)O [ERYTHROMYCIN], the MIC [6] was 10 mg/L (≈ 13.6 µM) and the Ratio [27] was 4.

With CO[C@@H]1[C@@H](OC(N)=O)[C@@H](O)[C@H](Oc2ccc3c(O)c(NC(=O)c4ccc(O)c(CC=C(C)C)c4)c(=O)oc3c2C)OC1(C)C [NOVOBIOCIN] the MIC [6] was 8 mg/L (≈ 13.1 µM) and the Ratio [27] was 2.

Compound CN[C@@H]1[C@H](O[C@H]2[C@H](O[C@H]3[C@H](O)[C@@H](O)[C@H](N=C(N)N)[C@@H](O)[C@@H]3N=C(N)N)O[C@@H](C)[C@]2(O)C=O)O[C@@H](CO)[C@H](O)[C@H]1O [STREPTOMYCIN] has an MIC [10] of 16 mg/L (≈ 27.5 µM).

With CN(C)[C@@H]1C(O)=C(C(N)=O)C(=O)[C@@]2(O)C(O)=C3C(=O)c4c(O)cccc4[C@@](C)(O)[C@H]3C[C@@H]12 [TETRACYCLINE] the MIC [6] was 0.3 mg/L (≈ 0.675 µM), the MIC [10] was over 16 mg/L and the Ratio [27] was 1.

With CN[C@H](CC(C)C)C(=O)N[C@H]1C(=O)N[C@@H](CC(N)=O)C(=O)N[C@H]2C(=O)N[C@H]3C(=O)N[C@H](C(=O)N[C@H](C(=O)O)c4cc(O)cc(O)c4-c4cc3ccc4O)[C@H](O)c3ccc(c(Cl)c3)Oc3cc2cc(c3O[C@@H]2O[C@H](CO)[C@@H](O)[C@H](O)[C@H]2O[C@H]2C[C@](C)(N)[C@H](O)[C@H](C)O2)Oc2ccc(cc2Cl)[C@H]1O [VANCOMYCIN] the MIC [6] was 2.5 mg/L (≈ 1.73 µM), the MIC [10] was 20 mg/L (≈ 13.8 µM) and the Ratio [27] was 2.

— ChEMBL document CHEMBL1275448, “Identification of a novel multidrug efflux pump of Mycobacterium tuberculosis” (2008)
